Screening data as filed in PubChem.
Only some compounds are listed: those with a hit (about 2.1% of all), similar ones and a draw of the others.
Runt-SMMHC FRET: inhibitors of RUNX1 Runt–CBFb-SMMHC binding, primary screen, biochemical, FRET, Cerulean-Runt, Venus-CBFb-SMMHC, uHTS; Runt-related transcription factor 1 (Homo sapiens) + Core-binding factor subunit beta …; Cerulean-Runt/Venus-CBFb-SMMHC FRET ratio 530/480, 1 h; inhibition, % at 20 µM; actives 0.74% (n = 220,000); AID 1434, 2008;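 active = mean inhibition across duplicate retests at 20 µM reaching about 50%, limit read from the data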;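 also: inhibitors lower the FRET ratio by blocking Runt binding to CBFb-SMMHC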
m-calpain inh: inhibitors of pig calpain II, primary screen, biochemical, fluorogenic peptide substrate, 1536-well. purified calpain II, 30 min. inhibition, % at 16 µM. actives 0.37% (n = 220,000). AID 1236, 2008;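 active = inhibition above about 50%, limit read from the data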
RanGTP-Imp inh: inhibitors of RanGTP-importin-beta interaction, primary screen, biochemical, FRET, CFP-Ran, YFP-importin-beta, homogeneous. cell-free CFP-Ran/YFP-importin-beta FRET ratio. inhibition, % (concentration not given with the values). actives 1.1% (n = 300,000);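 active = more than half of the replicate wells show a fall in the fluorescence ratio signal beyond about 16%, limit read from the data, passing the limit was not always enough; inconclusive = exactly half of the replicate wells pass the set limit; inactive = fewer than half of replicates pass the limit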
Runt-CBFb FRET: inhibitors of RUNX1 Runt–CBFb binding, primary screen, biochemical, FRET, Cerulean-Runt, Venus-CBFb, uHTS; AID 1496, 2009; actives 0.46% (n = 220,000); Cerulean-Runt/Venus-CBFb FRET ratio 530/480, 1 h; Runt-related transcription factor 1 (Homo sapiens) + Core-binding factor subunit beta …; inhibition, % at 20 µM;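 active = inhibition over about 50% at 20 µM in the single-dose screen, limit read from the data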
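System: Cerulean-labeled Runt domain protein | Quantity: 100 nM of each labeled protein | Schedule: 1 h compound exposure, room temperature | Detection: Fluorescence energy transfer, 422 nm excitation, 530/480 nm emission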
FAS-TE inh: FAS thioesterase domain inhibitors, primary screen, biochemical, fluorescence intensity, uHTS. actives 0.67% (n = 360,000). recombinant FAS-TE, OMFH fluorogenic substrate, fluorescence endpoint. Fatty acid synthase (Homo sapiens), P49327. AID 602261, 2012. inhibition, % at 15 µM;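 active = compounds whose normalised, plate-corrected inhibition of enzyme fluorescence in the single-dose primary screen is 50% or more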
Hits are given with their value; i = inactive; ? = inconclusive; nt = no result given.

SMILES	Runt-SMMHC FRET	m-calpain inh	RanGTP-Imp inh	Runt-CBFb FRET	FAS-TE inh
CCOC(=O)CN1C(=O)S/C(=C\c2ccc(-c3ccc(C(=O)O)c(Cl)c3)o2)C1=O	nt	nt	23	nt	i
COc1ccccc1N(CC(=O)NC1CCCCC1)C(=O)Cn1nnc(-c2ccc(C)o2)n1	nt	nt	?	nt	i
Cc1ccc(CCNS(=O)(=O)c2cc3c(cc2Cl)NC(=O)CO3)cc1	nt	nt	i	nt	i
Nc1nc(NCCOCCO)nc(N2CCCCCC2)c1[N+](=O)[O-]	nt	nt	i	nt	i
CCOC(=O)C1=C(CNCCc2ccc(Cl)cc2)NC(=O)NC1c1cccc([N+](=O)[O-])c1 (centres undefined)	i	i	i	i	i
O=c1[nH]c2ccccc2nc1/C=C/c1ccccc1	88	i	61	i	i
CCOC(=O)C1=C(CNC(C)(C)CC(C)(C)C)NC(=O)NC1c1cccc([N+](=O)[O-])c1 (centres undefined)	i	61	i	i	i
COc1ccc(OCCSc2nnc(Cc3cccc4ccccc34)n2N)cc1	i	i	i	i	i
CC(=O)N(CCC(c1ccco1)C(C)C)Cc1ccc(OC(C)C)cc1 (centres undefined)	i	i	i	i	i
COC(=O)C1=CN(Cc2ccc(OC)c(OC)c2)C=C(C(=O)OC)C1c1ccc(O)cc1	nt	nt	?	nt	i
COc1ccc(N=Cc2c(O)n(-c3ccc(OC)cc3)c(=O)c3ccccc23)cc1	90	i	i	i	i
CC(NC(=O)C1CCN(C(=O)Nc2ccccc2)CC1)c1ccccc1Cl (centres undefined)	nt	nt	nt	nt	i
CCCCNC(=O)C1CC(c2cccc([N+](=O)[O-])c2)=NO1 (centres undefined)	i	i	i	i	i
CN(C)S(=O)(=O)c1cc(NC(=O)COC(=O)Cc2cccc3ccccc23)ccc1Cl	i	i	i	i	i
CC(Oc1ccc(Cl)cc1Cl)C(=O)NCCCn1ccnc1 (centres undefined)	81	i	i	i	i
CCN(CC)c1ccc2cc(C(=O)Nc3ccccn3)c(=O)oc2c1	62	i	161	i	i
Cc1c(N(C)C(=O)COc2ccc3ccccc3c2)c(=O)n(-c2ccccc2)n1C	nt	nt	i	nt	i
c1ccc(COc2ccc(CNCc3cccnc3)cc2)cc1	i	i	i	i	i
C[C@@H]1CN([C@@H](C)CO)S(=O)(=O)c2ccc(Br)cc2O[C@@H]1CN(C)S(=O)(=O)c1cn(C)cn1	nt	nt	nt	nt	i
COc1ccc(C(=O)N2CCC2)cc1S(=O)(=O)NCc1ccc(Cl)cc1	nt	nt	nt	nt	i
CC(C)N1CCc2c(sc(NC(=O)C3CCCCC3)c2C(N)=O)C1	nt	nt	134	nt	i
O=[N+]([O-])c1ccc(CSc2ccc(S(=O)(=O)N3CCCCC3)cn2)cc1	nt	nt	nt	nt	i
COc1cc2c(cc1OC)C1(Nc3c-2c(Cc2ccccc2)nn3-c2ccccc2)C(=O)Nc2ccccc21 (centres undefined)	i	i	24	i	i
COc1ccc(C(=O)C(C)OC(=O)c2cccc(S(=O)(=O)Nc3cc(Cl)c(OC)cc3OC)c2)cc1 (centres undefined)	i	i	i	i	57
CC12CCC(C(=O)N(c3nccs3)C1=O)C2(C)C (centres undefined)	nt	nt	nt	nt	i
SMILES	Runt-SMMHC FRET	m-calpain inh	RanGTP-Imp inh	Runt-CBFb FRET	FAS-TE inh
N#C/C(=C(/O)CCCl)c1ccccn1	92	i	21	i	i
CCOC(=O)C1CCCN(C(=O)c2cc3cc(OC)c(OC)cc3[nH]2)C1 (centres undefined)	nt	nt	i	nt	i
CC(=O)Nc1ccc(S(=O)(=O)N2CCN(c3cc4c(cc3[N+](=O)[O-])n(C)c(=O)n4C)CC2)cc1	i	i	i	i	i
O=c1cc(N2CCN(Cc3ccccc3)CC2)[nH]c(=O)n1-c1cccc(C(F)(F)F)c1	i	i	41	i	i
COC(=O)C1=CN(Cc2ccc(OC)c(OC)c2)C=C(C(=O)OC)C1c1cccc(OC)c1OC	nt	nt	73	nt	i
O=c1[nH]c(Nc2ccccc2)cc2ccccc12	i	i	42.9	i	i
COc1ccc(/C=C(\NC(=O)c2ccccc2Cl)C(=O)NCCCC(=O)O)cc1	i	51.9	i	i	i
COc1cccc(NC(=O)COc2ccc(C)cc2)c1	i	i	nt	i	i
